High-throughput results deposited in PubChem BioAssay by The Scripps Research Institute Molecular Screening Center.
MC4R antagonist = MC4R antagonists of cAMP signaling, primary screen, cell-based, TR-FRET, antagonist arm of biased-ligand search; AID 540295, 2011; MC4R-expressing cells, MTII-stimulated cAMP, LANCE TR-FRET; inhibition, % at 6.5 µM; 360,000 tested, 0.48% active; Melanocortin receptor 4 (Homo sapiens), P32245;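 active means inhibition above its plate's cutoff, the mean of tested wells on that plate plus 3 SD, cut at about 29% in these data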;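 further: 0% = Melanotan II alone and 100% = Melanotan II plus saturating MCL0020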
Target sequence (P32245 whole entry, looked up): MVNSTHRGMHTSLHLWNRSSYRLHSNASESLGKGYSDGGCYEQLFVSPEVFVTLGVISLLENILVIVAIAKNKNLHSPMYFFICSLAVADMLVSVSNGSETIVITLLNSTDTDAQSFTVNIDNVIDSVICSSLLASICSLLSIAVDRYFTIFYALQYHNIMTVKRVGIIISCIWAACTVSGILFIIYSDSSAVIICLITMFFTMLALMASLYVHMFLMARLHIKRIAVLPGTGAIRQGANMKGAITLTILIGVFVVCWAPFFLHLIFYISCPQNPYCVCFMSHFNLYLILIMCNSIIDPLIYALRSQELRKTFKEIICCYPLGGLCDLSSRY
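Material: U2OS-MC4R stable cell line | Reagent: Melanotan II challenge after compound preincubation | Doses: One concentration, 6.5 µM nominal | Incubation: 30-min compound preincubation, 1-h Melanotan II challenge, 1-h detection, room temperature | Signal: TR-FRET cAMP assay | Replicates: One well per compound, no replicates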
MC4R barr agon = MC4R agonists recruiting beta-arrestin, primary screen, cell-based, luminescence, agonist arm of biased-ligand search | 360,000 tested, 0.98% active | activation, % at 8.9 µM | U2OS MC4R beta-arrestin complementation; percent of melanotan II response, DMSO zero | Melanocortin receptor 4 (Homo sapiens), P32245;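 active means activation above a per-plate cutoff, the mean activation of sample wells on that plate plus 3 SD, cut at about 8% in these data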
MsrA inhibitor = bovine MsrA enzyme inhibitors, primary screen, biochemical, absorbance, HTS | 360,000 tested, 0.75% active | Methionine sulfoxide reductase A (Bos taurus) | inhibition, % at 15.5 µM | AID 651718, 2012 | purified bovine MsrA, absorbance read-out; in the data active means inhibition above about 4.5%;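 further: 0% = vehicle wells with enzyme and 100% = reference inhibitor wells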
bovine MsrA act = bovine MsrA enzyme activators, primary screen, biochemical, absorbance, HTS; Methionine sulfoxide reductase A (Bos taurus); purified bovine MsrA, absorbance read-out; activation, % at 10.6 µM; 360,000 tested, 0.3% active; in the data active means activation above about 7.5%;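 further: 0% = vehicle and 100% = reference activator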
MsrA activ conf = bovine MsrA activators, retest, confirmation, biochemical, absorbance, HTS. purified bovine MsrA, absorbance read-out. activation, % at 10.6 µM. 1,000 tested, 12% active. shares compounds with bovine MsrA act. AID 602270, 2012; in the data active means activation above about 4%;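 further: enzyme coupled to thioredoxin and thioredoxin reductase with NADPH; 0% = vehicle wells and 100% = reference activator wells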
Numbers without * were called inactive; . = no result given. Sampled rows, rich in hits. Any-hit rate of the full collection: about 2.3%.

SMILES | MC4R antagonist | MC4R barr agon | MsrA inhibitor | bovine MsrA act | MsrA activ conf
COC(=O)Nc1nnc(COc2ccccc2)s1 | -2 | -1 | 0 | 8.9* | -2
C1CCc2nnc(-c3nnc4n3CCCCC4)n2CC1 | -2 | 1 | 0 | -5 | .
O=C(c1ccc([N+](=O)[O-])o1)N1CCc2ccccc2C1 | 9 | -3 | 2 | 3 | .
CCCC[C@@H]1CNCCN1CCc1cc(C(F)(F)F)cc(C(F)(F)F)c1 | 1 | 5 | -1 | 1 | .
CCOC(=O)Nc1ccc2c(c1)N(C(=O)CN(CC)CC)c1ccccc1C=C2 | -2 | 0 | -1 | 7.9* | 0
Cc1[nH]c2ccc(C(=O)NCCCN(C)C3CCCCC3)cc2c1C | -2 | -3 | 1 | -1 | .
CS(=O)(=O)N(CC(=O)NCc1ccncc1)c1ccc(Cl)c(Cl)c1 | 3 | -2 | 0 | -2 | .
N#C/C(=C\c1ccc(OCC(N)=O)cc1)C(=O)NC1CC1 | 3 | -3 | 3 | 13* | -1
O=C(COC(=O)c1c[nH]c2ccccc12)NC1CCCC1 | -2 | 0 | -1 | 22* | -2
COc1ccc(NC(=O)c2sc3nc(N4CCOCC4)c4c(c3c2N)CC(C)(C)OC4)cc1 | 16 | -2 | 0 | -3 | .
O=C(Nc1ccccc1F)C1CCCN(S(=O)(=O)c2ccc(-n3cnnn3)cc2)C1 (stereo unspecified) | 19 | -1 | -1 | -1 | .
CCOC(=O)c1cc(C(=O)OCC)c(=O)[nH]c1C | -1 | -2 | 1 | -6 | .
O=C(C1CCN(S(=O)(=O)c2ccccc2F)CC1)N1CCc2ccccc21 | 3 | 0 | -2 | 8.8* | -1
O=C1CCC(C(=O)NCCCn2ccnc2)N1 (stereo unspecified) | 6 | -1 | 1 | -2 | .
Cc1cccc(NCc2ccccc2O)c1C | 3 | 0 | 0 | 15* | -1
COc1ccc(-c2cc(C3CCN(Cc4ccc([N+](=O)[O-])cc4)CC3)[nH]n2)cc1 | -3 | 0 | 1 | -6 | .
Nc1cc(C2CCCC2)nn1-c1ccccc1 | 7 | -3 | -1 | 9.1* | -4
O=C(NCc1ccc(Cl)cc1)c1ccc(-n2cccn2)nc1 | 7 | 2 | 1 | -4 | .
Cc1nc(SCC(=O)NCc2ccc3c(c2)OCO3)c(C#N)c2c1CCCC2 | 2 | 2 | -1 | 9.2* | -2
O=C(NCc1ccco1)C(=O)NN=Cc1ccccc1O | . | . | 2 | . | .
O=c1[nH]cccc1-c1nc2ccccc2n1Cc1ccc(F)cc1 | 6 | 0 | 1 | 15* | -3
O=C(O)CCC(=O)N1CCOc2ccc(Cl)cc21 | 1 | 2 | -1 | 0 | .
CC(=O)Nc1nc(-c2ccc(Cl)cc2)nc(C)c1C(C)=O | -1 | -1 | 0 | 8.9* | 2
COc1ccc2oc(=O)c(C(=O)NCCc3ccc(OC)c(OC)c3)cc2c1 | 10 | -1 | -1 | 7.7* | 2
CCN1CCN(CC(=O)c2ccc(OC)cc2)CC1 | 0 | -1 | 1 | 6 | .
SMILES | MC4R antagonist | MC4R barr agon | MsrA inhibitor | bovine MsrA act | MsrA activ conf
COc1ccc(CC(=O)N2CCCc3ccccc32)cc1OC | 18 | 2 | -1 | 9.6* | -3
CC(/C=N/Nc1nc(N2CCCCC2)nc(N2CCCCC2)n1)=C\c1ccccc1 | 5 | 0 | 2 | -5 | .
O=C(c1ccccc1)c1cccc2ccccc12 | 2 | 5 | 0 | -1 | .
CCO[C@H]1OC(C(=O)NC2CC2)=C[C@@H](c2c[nH]c3ccccc23)[C@@H]1CCCO | -4 | -1 | -1 | 8.4* | -1
Cc1nn(CC(=O)NCCCN2CCOCC2)c(C)c1[N+](=O)[O-] | -2 | -3 | 1 | 14* | 3
Nc1oc2ccccc2c1C(=O)Cc1ccccc1O[C@@H]1O[C@H](CO)[C@@H](O)[C@H](O)[C@H]1O | 4 | -1 | 0 | 13* | 2
CC1CCN(S(=O)(=O)c2ccc(S(=O)(=O)N3CCC4(CC3)OCCO4)cc2)CC1 | 3 | 0 | 0 | -2 | .
CCNc1nc(OCCNC(C)=O)nc(N(C)C)n1 | 1 | -3 | 0 | -3 | .
O=C(O)c1ccccc1NS(=O)(=O)c1cccc(-n2sc3ccccc3c2=O)c1 | -10 | -1 | 1 | 7.7* | 3
S=c1[nH]nc(-c2ccc(Cl)cc2)n1/N=C/C=C/c1ccco1 | 4 | 0 | 2 | -1 | .
C=CCOc1ccc2ccccc2c1/C=N/O | -4 | 4 | 2 | -10 | .
CCOC(=O)C1CCN(C2=NC(=O)/C(=C/c3ccc(OC)c(OC)c3)S2)CC1 | -2 | 0 | 3 | -9 | .
COc1cccc(OC)c1C1=NC(C)(C)CO1 | 2 | 0 | -1 | -3 | .
CC1(C)CCc2cc(-c3ccnc(=S)[nH]3)ccc2O1 | 5 | 5 | 2 | 0 | .
CC(=O)c1ccc(NC(=O)C2CC2c2ccccc2)cc1 (stereo unspecified) | -1 | -1 | 0 | 10* | -4
COc1cc2ccccc2cc1C(=O)N1CCCCC1 | -3 | -1 | 0 | -4 | .
O=C(OC1CCOC1=O)c1ccccc1C(=O)c1ccc(Cl)c([N+](=O)[O-])c1 (stereo unspecified) | 23 | 0 | . | -7 | .
COc1cccc(OCC(O)CNC(=O)c2oc3ccc(C)cc3c2C)c1 (stereo unspecified) | 8 | 2 | 0 | 9.5* | -2
CCOC(=O)c1c(/N=C/c2ccccc2O)sc2c1CCC2 | 13 | -2 | -1 | -3 | .
O=C(N/N=C/c1ccc([N+](=O)[O-])s1)c1cccc(Br)c1 | -7 | -2 | 1 | 8.7* | 6.6*
CC(=O)Nc1ccc(C(=O)OCC(=O)Nc2ccccc2Sc2ccccc2)cc1 | 10 | 3 | 0 | 0 | .
Cc1ccccc1S(=O)(=O)Cc1ccc(C(=O)NCCCN(C)Cc2ccccc2)o1 | 27 | 2 | 0 | 1 | .
Cc1cc(C(F)(F)F)n2nc(C)c(-c3ccc(Cl)cc3)c2n1 | -26 | 3 | -1 | 16* | 0
COc1cccc(C(=O)Nc2cccc3ccccc23)c1 | -2 | 0 | 1 | 20* | -1
CC1CC(=O)C2=C(C1)Nc1ccccc1N(C(=O)COc1ccccc1)C2c1ccco1 (stereo unspecified) | 4 | -1 | 3 | -8 | .
COc1cccc(NC(=O)COC(=O)CCn2c(C)csc2=O)c1 | -1 | 1 | -1 | 9.2* | -1
